In BindingDB's records for doi:10.1021/jm300345z (University of Copenhagen, 2012):

Columns and labels:
[1] = target: Excitatory amino acid transporter 1 (Homo sapiens, UniProt P43003); assay: Inhibition of human EAAT1 expressed in HEK293 cells assessed as inhibition of 3[H]-D-Aspartate uptake after 6 mins by scintillation counting method
In short: (§1)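 HEK293 cell lines expressing EAAT1, EAAT2 or EAAT3 were cultured and assayed for [³H]-D-aspartate uptake, following an earlier published protocol. Inhibition is reported as IC50 in μM, with pIC50 ± SEM.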

[2] = target: T1, Excitatory amino acid transporter 3 (Homo sapiens, UniProt P43005); assay: Inhibition of human EAAT3 expressed in HEK293 cells assessed as inhibition of 3[H]-D-Aspartate uptake after 6 mins by scintillation counting method; in short: as §1
T1 sequence (P43005 whole entry): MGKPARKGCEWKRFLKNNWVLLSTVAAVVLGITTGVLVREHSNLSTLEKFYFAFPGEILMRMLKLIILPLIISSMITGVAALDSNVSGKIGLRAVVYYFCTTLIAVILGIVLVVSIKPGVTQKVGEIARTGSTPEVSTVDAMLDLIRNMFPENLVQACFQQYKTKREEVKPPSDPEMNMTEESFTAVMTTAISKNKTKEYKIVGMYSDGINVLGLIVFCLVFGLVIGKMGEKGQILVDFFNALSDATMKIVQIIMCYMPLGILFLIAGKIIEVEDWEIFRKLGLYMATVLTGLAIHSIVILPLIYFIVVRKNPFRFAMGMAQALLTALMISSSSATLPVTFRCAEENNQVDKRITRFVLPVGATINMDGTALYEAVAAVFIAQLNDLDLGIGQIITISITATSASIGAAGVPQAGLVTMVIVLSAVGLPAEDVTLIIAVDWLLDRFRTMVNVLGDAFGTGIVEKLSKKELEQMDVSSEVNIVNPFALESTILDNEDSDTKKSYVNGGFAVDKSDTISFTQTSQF

[3] = target: Excitatory amino acid transporter 2 (Homo sapiens, UniProt P43004); assay: Inhibition of human EAAT2 expressed in HEK293 cells assessed as inhibition of 3[H]-D-Aspartate uptake after 6 mins by scintillation counting method; in short: as §1
Chain of Excitatory amino acid transporter 2 (P43004 whole entry): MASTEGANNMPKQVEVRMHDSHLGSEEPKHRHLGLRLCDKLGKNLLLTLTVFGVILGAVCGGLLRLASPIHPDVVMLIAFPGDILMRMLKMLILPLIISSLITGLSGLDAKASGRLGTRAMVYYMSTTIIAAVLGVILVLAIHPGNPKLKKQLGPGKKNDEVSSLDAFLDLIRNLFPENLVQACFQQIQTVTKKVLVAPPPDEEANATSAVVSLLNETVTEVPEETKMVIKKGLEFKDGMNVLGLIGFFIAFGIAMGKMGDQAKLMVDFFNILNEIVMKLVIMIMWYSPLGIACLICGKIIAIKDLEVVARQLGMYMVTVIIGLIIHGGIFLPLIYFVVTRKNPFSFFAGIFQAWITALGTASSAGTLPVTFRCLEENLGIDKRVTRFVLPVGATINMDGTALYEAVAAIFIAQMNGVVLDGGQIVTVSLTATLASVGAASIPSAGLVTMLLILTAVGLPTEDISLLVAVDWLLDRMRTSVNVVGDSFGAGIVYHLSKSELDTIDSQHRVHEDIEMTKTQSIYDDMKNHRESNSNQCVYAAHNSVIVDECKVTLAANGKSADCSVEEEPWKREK

Chain of Excitatory amino acid transporter 1 (P43003 whole entry): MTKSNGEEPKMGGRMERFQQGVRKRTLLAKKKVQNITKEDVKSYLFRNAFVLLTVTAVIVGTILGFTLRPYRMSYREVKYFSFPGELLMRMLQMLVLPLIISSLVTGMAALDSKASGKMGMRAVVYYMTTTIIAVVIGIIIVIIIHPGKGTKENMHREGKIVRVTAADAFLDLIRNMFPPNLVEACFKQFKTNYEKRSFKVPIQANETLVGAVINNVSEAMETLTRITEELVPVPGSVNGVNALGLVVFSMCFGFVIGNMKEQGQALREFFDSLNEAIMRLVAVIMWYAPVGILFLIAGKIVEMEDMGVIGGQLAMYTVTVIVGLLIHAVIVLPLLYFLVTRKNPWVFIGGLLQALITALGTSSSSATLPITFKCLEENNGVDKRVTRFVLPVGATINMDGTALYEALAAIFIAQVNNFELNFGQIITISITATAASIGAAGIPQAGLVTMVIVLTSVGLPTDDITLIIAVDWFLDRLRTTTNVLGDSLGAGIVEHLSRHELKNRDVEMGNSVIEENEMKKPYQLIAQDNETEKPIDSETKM

Row | IC50 [1] | IC50 [2] | IC50 [3] | Compound
1 | > 100 µM | > 100 µM | > 100 µM | N#CC1C(=N)OC2=C(C(=O)CN(C(=O)c3ccccc3)C2)C1c1ccccc1 (configuration not stated)
2 | > 300 µM | – | – | CC1(C)C2=C(CC(c3ccccc3)CC2=O)OC(=N)C1C#N (configuration not stated)
3 | > 100 µM | > 100 µM | > 100 µM | N#CC1C(=N)OC2=C(C(=O)CN(c3ccccc3)C2)C1c1ccccc1 (configuration not stated)
